Active and inactive are the calls of the source. The calls are words filed in the database; no cut-off is given here.
Columns and labels:
Nucleic Acid [1] = test: Stabilization of human F21T G4-telomeric quadruplex assessed as melting temperature by FRET assay; assay type: nucleic-acid assay
Summary of the method: (§1)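 FRET melting temperature assay reporting the shift in quadruplex melting temperature. Competition runs added excess duplex DNA at different ratios, expressed as G-quartet concentration versus duplex nucleotide phosphate concentration.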

Nucleic Acid [2] = test: Stabilization of human c-kit1 G4 DNA sequence assessed as melting temperature by FRET assay; assay type: nucleic-acid assay
Nucleic Acid [3] = test: Stabilization of human c-kit2 G4 DNA sequence assessed as melting temperature by FRET assay; assay type: nucleic-acid assay
Nucleic Acid [4] = test: Stabilization of human duplex DNA T-loop assessed as melting temperature by FRET assay; assay type: nucleic-acid assay
Nucleic Acid [5] = test: Stabilization of human F21T G4-telomeric quadruplex by FRET assay in presence of duplex to quadruplex DNA ratio of 10:1; assay type: nucleic-acid assay; summary of the method: as §1
Nucleic Acid [6] = test: Stabilization of human F21T G4-telomeric quadruplex assessed in presence of 300 fold excess duplex DNA by FRET assay; assay type: nucleic-acid assay; summary of the method: as §1
Nucleic Acid [7] = test: Stabilization of human G4-telomeric quadruplex 23-mer DNA assessed as topology at 1:1 to 1:15 DNA to compound ratio at pH 7.4 after 6 hrs by circular dichroism spectroscopy in presence of 100 mM K+ ions; assay type: nucleic-acid assay
Summary of the method: (§2)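 Circular dichroism spectra of the human telomeric 23-mer DNA at pH 7.4 with various DNA:ligand ratios.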

Nucleic Acid [8] = test: Stabilization of human G4-telomeric quadruplex 23-mer DNA assessed as topology at 1:1 to 1:15 DNA to compound ratio at pH 7.4 after 6 hrs by circular dichroism spectroscopy in presence of 100 mM Na+ ions; assay type: nucleic-acid assay; summary of the method: as §2
Nucleic Acid [9] = test: Stabilization of Wt26 G-telomeric quadruplex DNA assessed as inhibition of human POT1 binding to DNA by EMSA assay; assay type: nucleic-acid assay
Summary of the method: (§3)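 In vitro EMSA measuring displacement of hPOT1 or Topo IIIα binding to the telomeric sequence WT26. For Topo IIIα, a duplex DNA substrate was tested in parallel.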

Nucleic Acid [10] = test: Stabilization of Wt26 G-telomeric quadruplex DNA assessed as inhibition of human TOPO 3-alpha binding to DNA by EMSA assay; assay type: nucleic-acid assay; summary of the method: as §3
Nucleic Acid [11] = test: Stabilization of duplex DNA assessed as inhibition of human TOPO 3-alpha binding to duplex DNA by EMSA assay; assay type: nucleic-acid assay; summary of the method: as §3
MCF7 [12] = test: Cytotoxicity against human MCF7 cells after 96 hrs by SRB assay; conditions: MCF7, 96 h
A549 = test: Cytotoxicity against human A549 cells after 96 hrs by SRB assay; conditions: A549, 96 h
HPAC = test: Cytotoxicity against human HPAC cells after 96 hrs by SRB assay
PANC-1 = test: Cytotoxicity against human PANC1 cells after 96 hrs by SRB assay; conditions: PANC-1, 96 h
BXPC-3 = test: Cytotoxicity against human BxPC3 cells after 96 hrs by SRB assay; conditions: BXPC-3, 96 h
[13] = Cytotoxicity against human WI138 cells after 96 hrs by SRB assay
MIA PaCa-2 = test: Cytotoxicity against human MIAPaCa2 cells after 96 hrs by SRB assay; conditions: MIA PaCa-2, 96 h
MCF7 [14] = test: Inhibition of human telomerase activity in human MCF7 cells at 50 nM after 1 week by modified TRAP assay; assay type: cell-based
Summary of the method: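 MCF7 cells were exposed to 50 nM ligand for 1 week, then a further week. Telomerase activity was measured by a modified TRAP–LIG assay with denaturing gel separation. Each PCR product ladder's total intensity was scanned and integrated, then normalized to a positive control with untreated telomerase protein only.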

SMILES | deltaTm (Nucleic Acid [1]) [K] | deltaTm (Nucleic Acid [2]) [K] | deltaTm (Nucleic Acid [3]) [K] | deltaTm (Nucleic Acid [4]) [K] | Activity (Nucleic Acid [5]) | Activity (Nucleic Acid [6]) [%] | Activity (Nucleic Acid [7]) | Activity (Nucleic Acid [8]) | inhibition (Nucleic Acid [9]) | inhibition (Nucleic Acid [10]) | inhibition (Nucleic Acid [11]) | IC50 (MCF7 [12]) [nM] | IC50 (A549) [nM] | IC50 (HPAC) [nM] | IC50 (PANC-1) [nM] | IC50 (BXPC-3) [nM] | IC50 [13] [µM] | IC50 (MIA PaCa-2) [nM] | inhibition (MCF7 [14]) [%]
CN1CCN(CCCCCNc2cc3c4c(c(NCCCCCN5CCN(C)CC5)cc5c4c2C(=O)N(CCCCCN2CCN(C)CC2)C5=O)C(=O)N(CCCCCN2CCN(C)CC2)C3=O)CC1 | 23.8 | 1.5 | 7.7 | 0.2 | Active | 50 | Active | Active | Active | Active | inactive | 196 | 258 | 205 | 193 | 759 | 8.43 | 121 | –
CN1CCN(CCCNc2cc3c4c(c(NCCCN5CCN(C)CC5)cc5c4c2C(=O)N(CCCN2CCN(C)CC2)C5=O)C(=O)N(CCCN2CCN(C)CC2)C3=O)CC1 | 28.3 | 1.8 | 15.2 | 1.3 | Active | 50 | Active | Active | Active | Active | inactive | 167 | 108 | 186 | 148 | 1520 | 9.04 | 111 | 50
CN1CCN(CCCCNc2cc3c4c(c(NCCCCN5CCN(C)CC5)cc5c4c2C(=O)N(CCCCN2CCN(C)CC2)C5=O)C(=O)N(CCCCN2CCN(C)CC2)C3=O)CC1 | 24.7 | 4.9 | 16.7 | 0.1 | Active | 50 | Active | Active | – | – | – | 100 | 69 | 117 | 106 | 1020 | 5.5 | 73 | –
